# Calls of active or inactive are those of the source.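 Rule for the calls: active = mean EC50 of 20 µM or lower; inactive = the rest.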
# Target: CHO-CHOP luciferase reporter, UPR apoptotic arm activation
# Assay: activators of PERK-eIF2a-CHOP apoptotic UPR arm, SAR follow-up, cell-based, CHO-CHOP line, luminescence, set 2 (AID 588594)
# In short: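 Control set: tunicamycin 10 µg/mL final as high control, DMSO only as low control; Material: CHO cells, stable CHOP luciferase reporter; Timing: overnight seeding, then 6 h compound exposure, 37 °C; Signal: luminescence after Steady-Glo luciferase reagent addition; Dosing: dose-response series, DMSO ≤1%.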
row,Structure (SMILES),EC50
1,O=C(Nc1nc2cc(F)c(F)cc2s1)c1ccccn1,8.28 µM
2,O=C(Nc1nc2cccc(F)c2s1)c1ccccn1,7 µM
3,O=C(Nc1nc2cc(F)ccc2s1)c1ccccn1,7.13 µM
4,O=C(Nc1nc2c(F)ccc(F)c2s1)c1ccccn1,6.65 µM
5,O=C(Nc1nc2ccc(Cl)cc2s1)c1ccccn1,5.99 µM
6,CC1(C)CCN(S(=O)(=O)c2ccc(NC(=O)c3ccc(C(F)(F)F)o3)cc2)CC1,> 80 µM (inactive)
7,Cn1c([N+](=O)[O-])cnc1C(=O)Nc1ccc(S(=O)(=O)N2CCC(C)(C)CC2)cc1,> 77.5 µM (inactive)
8,O=C(Nc1nc2cc(F)cc(F)c2s1)c1ccccn1,6.87 µM
9,O=C(Nc1nc2c(F)c(F)ccc2s1)c1ccccn1,9.88 µM
10,CC1(C)CCN(S(=O)(=O)c2ccc(NC(=O)c3cccc([N+](=O)[O-])c3)cc2)CC1,> 80 µM (inactive)
11,O=C(Nc1nc2ccc(F)c(F)c2s1)c1ccccn1,5.59 µM

# Now from value to compound:
row,EC50,Structure (SMILES)
1,1.36 µM,CC1CN(S(=O)(=O)c2ccc(NC(=O)c3ccc([N+](=O)[O-])o3)cc2)CC(C)O1 (stereo not drawn)
2,0.774 µM,O=C(Nc1ccc(S(=O)(=O)N2CCC(F)CC2)cc1)c1ccc([N+](=O)[O-])o1
3,1.19 µM,O=C(Nc1ccc(S(=O)(=O)C2CCOCC2)cc1)c1ccc([N+](=O)[O-])o1
4,0.739 µM,O=C(Nc1ccc(S(=O)(=O)N2CCC(Cl)CC2)cc1)c1ccc([N+](=O)[O-])o1
5,0.676 µM,CC(C)(C)C1CCN(S(=O)(=O)c2ccc(NC(=O)c3ccc([N+](=O)[O-])o3)cc2)CC1
6,0.732 µM,O=C(Nc1ccc(S(=O)(=O)N2CCC3(CCCCC3)CC2)cc1)c1ccc([N+](=O)[O-])o1
7,4.68 µM,O=C(Nc1nc2ccc(C(F)(F)F)cc2s1)c1ccccn1

# From PubChem BioAssay AID588594 (Sanford-Burnham Center for Chemical Genomics, 2011)
